{"source": "ChEMBL document CHEMBL3286091", "about": "“Novel N-linked aminopiperidine-based gyrase inhibitors with improved hERG and in vivo efficacy against Mycobacterium tuberculosis” (J Med Chem, 2014)", "key": {"[1]": {"test": "Ratio of MIC for 2-oxo-1-(2-(4-((3-oxo-3,4-dihydro-2H-pyrido[3,2-b][1,4]oxazin-6-yl)methylamino)piperidin-1-yl)ethyl)-1,2-dihydroquinoline-7-carbonitrile-resistant Mycobacterium tuberculosis harboring DNA gyraseA A74V mutant to MIC for wild-type Mycobacterium tuberculosis H37Rv ATCC 27294", "format": "functional"}, "[2]": {"system": "Mycobacterium tuberculosis", "test": "Antimycobacterial activity against spontaneously resistant mutant of Mycobacterium tuberculosis H37Rv at 8 times MIC up to 6 to 8 weeks", "format": "functional, organism-based", "outline": "(§1)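 Single-step selection: mid-log H37Rv culture concentrated 100-fold to ~10^10 cfu/mL and plated in dilutions on 7H11 agar with varying drug concentrations. Drug-free plates were counted after 4 weeks at 37 °C and drug plates after 6−8 weeks. Frequency is the colony count on drug plates divided by viable cfu on drug-free plates.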"}, "[3]": {"system": "Mycobacterium tuberculosis", "test": "Antimycobacterial activity against 2-oxo-1-(2-(4-((3-oxo-3,4-dihydro-2H-pyrido[3,2-b][1,4]oxazin-6-yl)methylamino)piperidin-1-yl)ethyl)-1,2-dihydroquinoline-7-carbonitrile-resistant Mycobacterium tuberculosis harboring DNA gyraseA A74V mutant", "format": "functional"}, "[4]": {"test": "Ratio of MIC for 5-(((3S,4R)-3-Fluoro-1-(2-(7-methoxy-2-oxo-1,5-naphthyridin-1(2H)-yl)ethyl)piperidin-4-ylamino)methyl)-2-methylnicotinonitrile-resistant Mycobacterium tuberculosis harboring DNA gyraseA D89N mutant to MIC for wild-type Mycobacterium tuberculosis H37Rv ATCC 27294", "format": "functional"}, "[5]": {"system": "Mycobacterium tuberculosis", "test": "Antimycobacterial activity against 5-(((3S,4R)-3-Fluoro-1-(2-(7-methoxy-2-oxo-1,5-naphthyridin-1(2H)-yl)ethyl)piperidin-4-ylamino)methyl)-2-methylnicotinonitrile-resistant Mycobacterium tuberculosis harboring DNA gyraseA D89N mutant", "format": "functional"}, "[6]": {"system": "Mycobacterium tuberculosis", "test": "Antimycobacterial activity against moxifloxacin-resistant Mycobacterium tuberculosis harboring DNA gyraseA G88N mutant", "format": "functional"}, "[7]": {"system": "Mycobacterium tuberculosis", "test": "Antimycobacterial activity against spontaneously resistant mutant of Mycobacterium tuberculosis H37Rv at 10 to 20 times MIC up to 6 to 8 weeks", "format": "functional, organism-based", "outline": "as §1"}}, "note": "Activity calls are given as the source filed them. No cut-off for these calls is given here.", "data": [{"smiles": "N#Cc1ccc2ccc(=O)n(CCN3CCC(NCc4ccc5c(n4)NC(=O)CO5)CC3)c2c1", "values": [{"measurement": "Ratio", "setting": "[1]", "result": "> 16"}, {"measurement": "Activity", "setting": "[2]", "result": "inactive"}, {"measurement": "MIC", "setting": "[3]", "result": 2, "unit": "µg/mL"}, {"measurement": "Ratio", "setting": "[4]", "result": "> 16"}, {"measurement": "MIC", "setting": "[5]", "result": ">2", "unit": "µg/mL"}, {"measurement": "MIC", "setting": "[6]", "result": 0.03, "unit": "µg/mL"}]}, {"smiles": "COc1c(N2C[C@@H]3CCCN[C@@H]3C2)c(F)cc2c(=O)c(C(=O)O)cn(C3CC3)c12", "note": "[MOXIFLOXACIN]", "values": [{"measurement": "MIC", "setting": "[3]", "result": 0.06, "unit": "µg/mL"}, {"measurement": "MIC", "setting": "[5]", "result": 1, "unit": "µg/mL"}, {"measurement": "Activity", "setting": "[7]", "result": "inactive"}, {"measurement": "MIC", "setting": "[6]", "result": 4, "unit": "µg/mL"}]}, {"smiles": "Cc1ncc(CNC2CCN(CCn3c(=O)ccc4ccc(C#N)cc43)CC2)cc1C#N", "values": [{"measurement": "Ratio", "setting": "[1]", "result": "> 16"}, {"measurement": "MIC", "setting": "[3]", "result": ">2", "unit": "µg/mL"}, {"measurement": "Ratio", "setting": "[4]", "result": "> 16"}, {"measurement": "MIC", "setting": "[5]", "result": ">2", "unit": "µg/mL"}, {"measurement": "MIC", "setting": "[6]", "result": 0.06, "unit": "µg/mL"}]}, {"smiles": "CO[C@H]1/C=C/O[C@@]2(C)Oc3c(C)c(O)c4c(O)c(c(/C=N/N5CCN(C)CC5)c(O)c4c3C2=O)NC(=O)/C(C)=C\\C=C\\[C@H](C)[C@H](O)[C@@H](C)[C@@H](O)[C@@H](C)[C@H](OC(C)=O)[C@@H]1C", "note": "[RIFAMPIN]", "values": [{"measurement": "MIC", "setting": "[3]", "result": 0.008, "unit": "µg/mL"}, {"measurement": "MIC", "setting": "[5]", "result": 0.015, "unit": "µg/mL"}, {"measurement": "MIC", "setting": "[6]", "result": 0.008, "unit": "µg/mL"}]}, {"smiles": "COc1cnc2ccc(=O)n(CCN3CC[C@@H](NCc4cnc(C)c(C#N)c4)[C@@H](F)C3)c2c1", "values": [{"measurement": "Ratio", "setting": "[1]", "result": "> 16"}, {"measurement": "MIC", "setting": "[3]", "result": 1, "unit": "µg/mL"}, {"measurement": "Ratio", "setting": "[4]", "result": "> 16"}, {"measurement": "MIC", "setting": "[5]", "result": ">1", "unit": "µg/mL"}, {"measurement": "Activity", "setting": "[7]", "result": "inactive"}, {"measurement": "MIC", "setting": "[6]", "result": 0.03, "unit": "µg/mL"}]}, {"smiles": "NNC(=O)c1ccncc1", "note": "[ISONIAZID]", "values": [{"measurement": "MIC", "setting": "[3]", "result": 0.06, "unit": "µg/mL"}, {"measurement": "MIC", "setting": "[5]", "result": 0.03, "unit": "µg/mL"}, {"measurement": "MIC", "setting": "[6]", "result": 0.06, "unit": "µg/mL"}]}, {"smiles": "O=C1COc2ccc(CN[C@H]3CCN(CCn4c(=O)ccc5ncc(F)cc54)C[C@H]3F)nc2N1", "values": [{"measurement": "MIC", "setting": "[3]", "result": ">2", "unit": "µg/mL"}, {"measurement": "MIC", "setting": "[5]", "result": ">2", "unit": "µg/mL"}, {"measurement": "MIC", "setting": "[6]", "result": 0.06, "unit": "µg/mL"}]}, {"smiles": "CC1COc2c(N3CCN(C)CC3)c(F)cc3c(=O)c(C(=O)O)cn1c23", "note": "(centres undefined) [OFLOXACIN]", "values": [{"measurement": "MIC", "setting": "[3]", "result": 1, "unit": "µg/mL"}, {"measurement": "Ratio", "setting": "[4]", "result": 8}, {"measurement": "MIC", "setting": "[5]", "result": 4, "unit": "µg/mL"}, {"measurement": "MIC", "setting": "[6]", "result": 16, "unit": "µg/mL"}]}, {"smiles": "O=C(O)c1cn(C2CC2)c2cc(N3CCNCC3)c(F)cc2c1=O", "note": "[CIPROFLOXACIN]", "values": [{"measurement": "Activity", "setting": "[2]", "result": "inactive"}, {"measurement": "MIC", "setting": "[3]", "result": 0.25, "unit": "µg/mL"}, {"measurement": "Ratio", "setting": "[4]", "result": 16}, {"measurement": "MIC", "setting": "[5]", "result": 4, "unit": "µg/mL"}, {"measurement": "MIC", "setting": "[6]", "result": 8, "unit": "µg/mL"}]}]}
